The RNAGym collection of RNA variant scans (doi:10.1126/science.aae0568)
Variants at the floor of the assay were thinned out.

B1: tRNA (parent)
chain: GUUCCGUUGGCGUAAUGGUAACGCGUCUCCCUCCUAAGGAGAAGACUGCGGGUUCGAGUCCCGUACGGAACG

Variants of: B1
Test: yeast fitness relative to wild type (ratio to wild type); higher = fitter; tRNA-Arg(CCU), competitive growth, 37 C, YPD
Procedure, shortened: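 Start and end populations of a pooled competition were compared by 100-nucleotide paired-end sequencing of gene amplicons. The Saccharomyces cerevisiae strains carried tRNA-Arg(CCU) gene variants at the native genomic locus, synthesised with a 3% per-site mutation rate at 69 sites, and competed in YPD at 37°C for 24 hours in six parallel replicates. Darwinian fitness relative to wild type was based on the change in genotype frequencies. Genotypes required ≥ 100 starting reads, and estimates < 0.5 were set to 0.5.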

Row | Variant | yeast fitness
1 | GUUCCGUUGGCGCAAUGGUAACGCCUCUCGCUCCUAAGGAGAAGACUGCGGGUUCGAGUCCCGUACGGAACG [U13C G25C C30G] | 0.611
2 | GUUCCGUUGGCGCAAUGGUAACGCGUCUCCCUCCUAAGGAGAAGACUCCGGGUUCGCGUCCCGUACGGAACG [U13C G48C A57C] | ≤ 0.5
3 | GUUCCGUUGGCGCAAUGGUAACGCGUCUCCCUCCUAAGGAGAAGACUCCGGGUUCGGGUCCCGUACGGAACG [U13C G48C A57G] | ≤ 0.5
4 | GUUCCGUUGGCGCAAUGGUAACGCGUCUCCCUCCUAAGGAGAAAACUGCGGGUUCGAGUCCCGUACGGUACG [U13C G44A A69U] | 0.696
5 | GUUCCGUUGGCGCAAUGGUAACGCGAUUCCCUCCUAAGGAGAAGACUGCGGGUUCGAGUCCCGUACGGAACG [U13C U26A C27U] | 0.593
6 | GUUCCGUUGGCGCAAUGGGGACGCGUCUCCUUCCUAAGGAGAAAACUGCGGGUUCGAGUCCCGUACGGAACG [U13C U19G A20G C31U G44A] | ≤ 0.5
7 | GUUCCGUUGGCGCAAUGGUAACGCGUCUCCCUCCUAAGGAGAAGACUGCAGGUUCGAGUCCCGUACGGAACG [U13C G50A] | 0.874
8 | GUUCCGUUGGCGCAAUGGUAACGCGUCUCCCUCCUAAGGAGAAAACUGCGGGUUCGAGUCCCGUACGGAACG [U13C G44A] | 0.827
9 | GUUCCGUUGGCGCAAUGGUAACGCGUCUCCCUCCUAAGGAGAACACUGCGGGUUCGAGUCCCGUACGGAACG [U13C G44C] | 0.913
10 | GUUCCGUUGGCGCAAUGGUAACGCGUCUCCCUCCUAAGGAGAAGACCGCGGGUUCGAGUCCCGUGCGGAACG [U13C U47C A65G] | 0.766
11 | GUUCCGUUGGCGCAAUGAUAACGCGUCUCCCUCCUAAGGAGAAGACUGCGGGUUCGAGUCCCGUAGGGAACG [U13C G18A C66G] | 0.662
12 | GUUCCGUUGGCGCAAUGAUAACGCGUCUCCCUCCUAAGGAGAAGACUGCGGGUUCGAGUCCCGUACGGCACG [U13C G18A A69C] | 0.719
13 | GUUCCGUUGGCGCAAUGGUAACGCGUCUCCCGCCUAAGCAGAAGACUGCGGCUUCGAGUCCCGUACGGAACG [U13C U32G G39C G52C] | ≤ 0.5
14 | GUUCCGUUGGCGCAAUGGCAACGCGUCUCCCUCCUUAGGAGGAGACUGCGGAUUCGAGUACAGUACGGAACG [U13C U19C A36U A42G G52A C60A C62A] | ≤ 0.5
15 | GUUCCGUUGGCGCAAUGGUAACGCGUCUCCCUCCUAAGGAGAAGACUGCGGGUUCGAGUCCCGUACGAAACG [U13C G68A] | 0.785
16 | GUUCCGUUGGCGCAAUGGUAACGCGUCUCCCUCCUAAAGAGAAGACUGCGGGUUCGAGUCCCGUACGGAACG [U13C G38A] | 0.708
17 | GUUCCGUUGGCGCAAUGGUAACGCGUCUCCCUCCUAAGGAGAAGACCGCGGGUUCGAGUCCGGUACGGAACG [U13C U47C C62G] | ≤ 0.5
18 | GUUCCGUUGGCGCAAUGGUAACGCGUCUCCCUCCUAAGGAGAAGACUGCGGGUUCGAGUCCCAUACGGAACG [U13C G63A] | 0.937
19 | GUUCCGUUGGCGCAAUGGUAACGCCUCUCCCUCCUAAGGCGAAGACUGCGGGUUCGAGUCCCGUACGGAACG [U13C G25C A40C] | 0.667

Row | Variant | yeast fitness
20 | GUUCCGUUGGCGCAAUGGUAACCCGUCUCCCUCCUAAGGAGAAGACUGUGGGUUCGAGUCCCGUACGGAACG [U13C G23C C49U] | ≤ 0.5
21 | GUUCCGUUGGCGCAAUGGUAACGCAUCUCCCUCCUAAGGAGAAGACUGCGGGUUCGAGUCCCGUACGGUACG [U13C G25A A69U] | 0.767
22 | GUUCCGUUGGCGCAAGGGUAACGCGUCUCCCUCCUAAGGAGAAGACUGCGGGUUCGAGUCCCGUACGGAUCG [U13C U16G A70U] | 0.595
23 | GUUCCGUUGGCGCAAUGGUAACGCGUCUCCCCCCUAAGGAGAAGACUGCGGGUUCGAGUCCCGUACGGAACG [U13C U32C] | 0.88
24 | GUUCCGUUGGCGCAAUGGAAACGCGUCUCCCUCCUAAGGAGAAGACUGCGCGUUUGAGUCCCGGACGGAACG [U13C U19A G51C C55U U64G] | 0.633
25 | GUUCCGUUGGCGCAAACGUAACGCGUCUCCCUCUUAAGGAGAAGACUGCGGGUUCGAGUCCCGUACGGAACG [U13C U16A G17C C34U] | ≤ 0.5
26 | GUUCCGUUGGCGCAAUGGUAACGCGUCUCCCUCCUAAGGAGAAGACCGCGGGUUCCAGUCCCGUACGGAACG [U13C U47C G56C] | 0.544
27 | GUUCCGUUGGCGCAAUGGUAACGCGUCUCCCUCCUAAGGAGAAGACUGCGGGUUCCAGUCCCGUACGGAACG [U13C G56C] | 0.549
28 | GUUCCGUUGGCGCAAUGGUAACGCGUCUCCCUCCUAAGGAGAAGACUGCGGGUUCAAGUCCCGUACGGAACG [U13C G56A] | 1.04
29 | GUUCCGUUGGCGCAAUGGUAACGCGUCUCCCUCCUAAGGAGAAGACUACGGGUUCGAGUCGCGUACGGCACG [U13C G48A C61G A69C] | 0.594
30 | GUUCCGUUGGCGCAAUGGUAACGCCUCUCCCUCCUAAGGAGAAGACUGCGGGUUCGAGUCCCGUACGGAACG [U13C G25C] | 0.996
31 | GUUCCGUUGGCGCAAUGGUAACGCAUCUCCCUCCUAAGGAGAAGACUGCGGGUUCGAGUCCCGUACGGAACG [U13C G25A] | 0.902
32 | GUUCCGUUGGCGCAAUGGUAACGCGUCUCCCUCCUAAGGAGAAGACUGCGGGUUCGAGUGCCGUACGGCACG [U13C C60G A69C] | ≤ 0.5
33 | GUUCCGUUGGCGCAAUGAUAACGCGUCUCCCUCCUAAGGAGAAGACUGCGGGUUCGAGUCCCGUACGGAACG [U13C G18A] | 0.843
34 | GUUCCGUUGGCGCAAUGGUAACGCGUCCCCCUCCUAAGGAGAAGACCGCGGGUUAGAGUCCCGUACGGAACG [U13C U28C U47C C55A] | 0.545
35 | GUUCCGUUGGCGCAAUGGUAACCCGUCUCCCUCCUAAGGAGAAGACUGCGGGUUCGAGUCCCGUACGGAACG [U13C G23C] | 0.511
36 | GUUCCGUUGGCGCAAUGGUAACGCAUCUCCUUCCUAAGGAGAAGACUGCGGGUUCGAGUCCCGUACGGAACG [U13C G25A C31U] | 0.749
37 | GUUCCGUUGGCGCAAUGGUAACGCGUCCCCCUCCUAAGGAGAAGACUGCGGGUUCGAGUCCCGUACGGAACG [U13C U28C] | 0.838
